Measured values collected from several papers.
Compare with care: the assays were run in different laboratories.
DYRK1A: Dual specificity tyrosine-phosphorylation-regulated kinase 1A (DYRK1A, Homo sapiens, UniProt Q13627)
ADRA1D: Alpha-1D adrenergic receptor (ADRA1D, Homo sapiens, UniProt P25100)
PDGFRB: Platelet-derived growth factor receptor beta (PDGFRB, Homo sapiens, UniProt P09619)

SMILES	target	test	conditions	endpoint	result
Nc1ncnc2c1ncn2[C@@H]1O[C@H](COP(=O)(O)OP(=O)(O)OP(=O)(O)O)[C@@H](O)[C@H]1O	Inositol-tetrakisphosphate 1-kinase (Homo sapiens, UniProt Q13572)	enzyme activity, substrate, ADP detection		Km	2700 nM
Cc1cc(O)c(-c2ccc([C@@H](C)CN(C)C)cc2)c2c1[nH]c(=O)c1sccc12	Microtubule-associated serine/threonine-protein kinase 3 (MAST3, Homo sapiens, UniProt O60307)	enzyme activity, inhibitor	0.1 µM	inhibition	2.4%
CC(C)(C)C1CCc2c(C(=O)N/N=C/c3ccsc3)csc2C1 (centres unmarked)	DYRK1A	enzyme activity, inhibitor, ADP detection	10 µM	inhibition	23.1%
CCN1/C(=C/C(C)=O)Sc2ccc(F)cc21	Neuropeptide Y receptor type 2 (NPY2R, Homo sapiens, UniProt P49146)	ligand displacement, radioligand	10 µM	inhibition	0%
CN(C)CCOC(=O)COc1ccc(Cl)cc1	ADRA1D	ligand displacement, radioligand	1 µM, cell membranes	inhibition	0%
C1=C/COCc2cc(ccc2OCCN2CCCC2)Nc2nccc(n2)-c2cccc(c2)COC/1	Myosin light chain kinase 2, skeletal/cardiac muscle (MYLK2, Homo sapiens, UniProt Q9H1R3)	binding	0.1 µM	remaining binding	76%
COc1ccc2oc(-c3ccc4nc(N)oc4c3)c/c(=N\c3ccccc3NC(=O)CCN)c2c1	PDGFRB	binding	1 µM	remaining binding	107%
N#Cc1ccc(NC(=O)Nc2ccccc2)cc1	PDGFRB	cell-free assay, competition with immobilised ligand	25 µM	remaining binding	33%
CCCCC(=O)Nc1ccc(-c2ccc3ncn(CCC)c(=O)c3c2)cn1	Ephrin type-A receptor 7 (EPHA7, Homo sapiens, UniProt Q15375)	binding, competition with immobilised ligand	0.5 µM	remaining binding	100%
Nc1cc(-c2ccncc2)cs1	DYRK1A	enzyme activity, inhibitor, ADP detection	10 µM	inhibition	25.6%
C#Cc1cc(-c2cc(Nc3nc(N[C@@H](C)c4ccc(F)cn4)ncc3Cl)n[nH]2)ccc1C=O	Homeodomain-interacting protein kinase 2 (HIPK2, Homo sapiens, UniProt Q9H2X6)	enzyme activity, inhibitor	0.2 µM	inhibition	40.4%
CC(=O)ON=C1C=CC(=C(C#N)c2ccccc2)C=C1	DYRK1A	enzyme activity, inhibitor, ADP detection	20 µM	activity vs control	82%
Clc1ccc(-c2cn[nH]c2)s1	DYRK1A	enzyme activity, inhibitor, ADP detection	10 µM	inhibition	52.5%
NC/C(=C\F)COc1cccc(Cn2c(=S)[nH]c(=O)c3[nH]cnc32)c1	ADRA1D	ligand displacement, radioligand	10 µM	inhibition	< 50%
